Blank lines part the entries; values can stand above or below the compound they belong to. The source made the active and inactive calls. The calls are words filed in the database; no cut-off is given here.
Assays:
[1] = biological target: T1, Histone deacetylase 1 (Homo sapiens, UniProt Q13547); experiment: Inhibition of human C-terminal Flag tagged HDAC1 (1 to 482 residues) expressed in SF9 cells using Ac-peptide substrate preincubated for 15 mins followed by substrate addition and measured after 60 mins by microplate reader method
T1 sequence (Q13547 whole entry, the tested form may be a part): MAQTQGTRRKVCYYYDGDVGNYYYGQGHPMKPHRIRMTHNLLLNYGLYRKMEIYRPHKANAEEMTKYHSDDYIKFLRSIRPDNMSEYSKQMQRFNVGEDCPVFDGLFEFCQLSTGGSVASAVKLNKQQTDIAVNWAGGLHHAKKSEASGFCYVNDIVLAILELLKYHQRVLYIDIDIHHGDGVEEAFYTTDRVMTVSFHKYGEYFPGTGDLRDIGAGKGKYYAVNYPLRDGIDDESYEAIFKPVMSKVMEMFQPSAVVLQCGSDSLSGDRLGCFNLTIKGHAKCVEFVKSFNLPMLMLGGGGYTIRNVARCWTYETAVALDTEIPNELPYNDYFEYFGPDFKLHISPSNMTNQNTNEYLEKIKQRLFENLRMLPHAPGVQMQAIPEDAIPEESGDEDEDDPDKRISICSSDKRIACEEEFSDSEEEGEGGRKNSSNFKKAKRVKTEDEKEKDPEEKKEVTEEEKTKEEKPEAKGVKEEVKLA

[2] = biological target: T2, Hepatocyte growth factor receptor (Homo sapiens, UniProt P08581); experiment: Inhibition of c-MET(unknown origin) using FAM labelled peptide substrate preincubated for 10 mins followed by substrate addition and measured by microplate reader method
T2 sequence (P08581 whole entry): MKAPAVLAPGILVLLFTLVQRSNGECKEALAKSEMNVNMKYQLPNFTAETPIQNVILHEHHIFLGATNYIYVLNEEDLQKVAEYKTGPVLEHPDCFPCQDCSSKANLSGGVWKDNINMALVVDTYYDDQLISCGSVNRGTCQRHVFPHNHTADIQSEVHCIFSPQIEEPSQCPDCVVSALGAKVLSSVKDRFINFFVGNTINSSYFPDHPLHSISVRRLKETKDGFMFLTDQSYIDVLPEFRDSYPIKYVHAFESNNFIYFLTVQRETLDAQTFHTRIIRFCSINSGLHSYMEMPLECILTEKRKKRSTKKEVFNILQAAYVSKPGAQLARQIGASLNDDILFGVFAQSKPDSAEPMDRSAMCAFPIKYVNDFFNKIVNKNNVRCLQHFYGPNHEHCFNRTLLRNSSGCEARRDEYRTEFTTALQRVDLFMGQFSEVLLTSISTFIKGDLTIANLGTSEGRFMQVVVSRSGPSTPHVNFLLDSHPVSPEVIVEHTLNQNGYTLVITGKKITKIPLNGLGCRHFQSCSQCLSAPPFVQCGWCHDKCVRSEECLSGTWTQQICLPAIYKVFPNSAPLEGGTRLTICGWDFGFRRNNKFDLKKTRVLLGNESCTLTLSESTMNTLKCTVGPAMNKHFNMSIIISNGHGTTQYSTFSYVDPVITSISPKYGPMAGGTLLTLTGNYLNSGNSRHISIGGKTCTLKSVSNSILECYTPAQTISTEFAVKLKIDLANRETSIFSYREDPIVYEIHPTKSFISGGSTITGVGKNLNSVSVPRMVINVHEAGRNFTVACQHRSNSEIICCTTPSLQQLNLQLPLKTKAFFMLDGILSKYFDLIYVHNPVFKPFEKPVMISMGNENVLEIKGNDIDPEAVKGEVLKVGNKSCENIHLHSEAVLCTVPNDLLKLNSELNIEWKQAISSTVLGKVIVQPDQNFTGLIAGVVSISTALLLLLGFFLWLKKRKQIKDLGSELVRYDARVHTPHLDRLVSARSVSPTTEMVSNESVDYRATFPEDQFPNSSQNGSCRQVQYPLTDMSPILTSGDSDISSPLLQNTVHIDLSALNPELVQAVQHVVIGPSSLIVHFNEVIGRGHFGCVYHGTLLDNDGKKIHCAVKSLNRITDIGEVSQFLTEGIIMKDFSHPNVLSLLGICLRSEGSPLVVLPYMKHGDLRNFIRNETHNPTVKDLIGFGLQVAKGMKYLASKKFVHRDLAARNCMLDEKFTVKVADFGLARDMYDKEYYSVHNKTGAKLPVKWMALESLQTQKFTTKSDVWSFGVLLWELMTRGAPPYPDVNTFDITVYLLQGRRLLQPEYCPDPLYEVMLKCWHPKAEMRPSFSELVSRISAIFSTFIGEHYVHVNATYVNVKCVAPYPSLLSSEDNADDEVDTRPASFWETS

[3] = tested on: HCT-116; experiment: cells; assay type: functional, cell-based; conditions: Homo sapiens, HCT-116, 72 h
[4] = tested on: MCF7; experiment: cells; assay type: functional, cell-based; conditions: Homo sapiens, MCF7, 72 h
[5] = tested on: A549; experiment: cells; assay type: functional, cell-based; conditions: Homo sapiens, A549, 72 h
[6] = tested on: HCT-116; experiment: Induction of apoptosis in human HCT-116 cells assessed as viable cells at 0.2 uM measured after 48 hrs by Annexin V/PI staining based Flowcytometry method (reference value: 95.33%); assay type: functional; conditions: read-out: Activity
Outline: (§1)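 HCT-116 cells seeded at 10^5 cells/mL in 6-well plates. After 12 h, dosed at 0.2, 1.0 or 5.0 μM for 48 h, then washed three times in PBS. Stained with Annexin V-FITC/PI per kit and read by flow cytometry. Early apoptotic = Annexin V+/PI−, late = double positive. Mean ± S.D., n = 3.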

[7] = tested on: HCT-116; experiment: Induction of apoptosis in human HCT-116 cells assessed as early apoptotic cells at 0.2 uM measured after 48 hrs by Annexin V/PI staining based Flowcytometry method (reference value: 2.04%); assay type: functional; outline: as §1
[8] = tested on: HCT-116; experiment: Induction of apoptosis in human HCT-116 cells assessed as late apoptotic cells at 0.2 uM measured after 48 hrs by Annexin V/PI staining based Flowcytometry method (reference value: 1.44%); assay type: functional; outline: as §1
[9] = tested on: HCT-116; experiment: Induction of apoptosis in human HCT-116 cells assessed as necrotic cells at 0.2 uM measured after 48 hrs by Annexin V/PI staining based Flowcytometry method (reference value: 1.19%); assay type: functional; outline: as §1
[10] = tested on: HCT-116; experiment: Induction of apoptosis in human HCT-116 cells assessed as viable cells at 1 uM measured after 48 hrs by Annexin V/PI staining based Flowcytometry method (reference value: 95.33%); assay type: functional; conditions: read-out: Activity; outline: as §1
[11] = tested on: HCT-116; experiment: Induction of apoptosis in human HCT-116 cells assessed as early apoptotic cells at 1 uM measured after 48 hrs by Annexin V/PI staining based Flowcytometry method (reference value: 2.04%); assay type: functional; outline: as §1
[12] = tested on: HCT-116; experiment: Induction of apoptosis in human HCT-116 cells assessed as late apoptotic cells at 1 uM measured after 48 hrs by Annexin V/PI staining based Flowcytometry method (reference value: 1.44%); assay type: functional; outline: as §1
[13] = tested on: HCT-116; experiment: Induction of apoptosis in human HCT-116 cells assessed as necrotic cells at 1 uM measured after 48 hrs by Annexin V/PI staining based Flowcytometry method (reference value: 1.19%); assay type: functional; outline: as §1
[14] = tested on: HCT-116; experiment: Induction of apoptosis in human HCT-116 cells assessed as viable cells at 5 uM measured after 48 hrs by Annexin V/PI staining based Flowcytometry method (reference value: 95.33%); assay type: functional; conditions: read-out: Activity; outline: as §1
[15] = tested on: HCT-116; experiment: Induction of apoptosis in human HCT-116 cells assessed as early apoptotic cells at 5 uM measured after 48 hrs by Annexin V/PI staining based Flowcytometry method (reference value: 2.04%); assay type: functional; outline: as §1
[16] = tested on: HCT-116; experiment: Induction of apoptosis in human HCT-116 cells assessed as late apoptotic cells at 5 uM measured after 48 hrs by Annexin V/PI staining based Flowcytometry method (reference value: 1.44%); assay type: functional; outline: as §1
[17] = tested on: HCT-116; experiment: Induction of apoptosis in human HCT-116 cells assessed as necrotic cells at 5 uM measured after 48 hrs by Annexin V/PI staining based Flowcytometry method (reference value: 1.19%); assay type: functional; outline: as §1
[18] = tested on: HCT-116; experiment: Cell cycle arrest in human HCT-116 cells assessed as accumulation of cells in G2/M phase at 0.2 uM measured after 48 hrs by PI staining based flowcytometry method (reference value: 11.74%); assay type: functional
[19] = tested on: HCT-116; experiment: Cell cycle arrest in human HCT-116 cells assessed as accumulation of cells in S phase at 0.2 uM measured after 48 hrs by PI staining based flowcytometry method (reference value: 30.63%); assay type: functional
[20] = tested on: HCT-116; experiment: Cell cycle arrest in human HCT-116 cells assessed as accumulation of cells in G1 phase at 0.2 uM measured after 48 hrs by PI staining based flowcytometry method (reference value: 57.63%); assay type: functional
[21] = tested on: HCT-116; experiment: Cell cycle arrest in human HCT-116 cells assessed as accumulation of cells in G2/M phase at 1 uM measured after 48 hrs by PI staining based flowcytometry method (reference value: 11.74%); assay type: functional
[22] = tested on: HCT-116; experiment: Cell cycle arrest in human HCT-116 cells assessed as accumulation of cells in S phase at 1 uM measured after 48 hrs by PI staining based flowcytometry method (reference value: 30.63%); assay type: functional
[23] = tested on: HCT-116; experiment: Cell cycle arrest in human HCT-116 cells assessed as accumulation of cells in G1 phase at 1 uM measured after 48 hrs by PI staining based flowcytometry method (reference value: 57.63%); assay type: functional
[24] = tested on: HCT-116; experiment: Cell cycle arrest in human HCT-116 cells assessed as accumulation of cells in G2/M phase at 5 uM measured after 48 hrs by PI staining based flowcytometry method (reference value: 11.74%); assay type: functional
[25] = tested on: HCT-116; experiment: Cell cycle arrest in human HCT-116 cells assessed as accumulation of cells in S phase at 5 uM measured after 48 hrs by PI staining based flowcytometry method (reference value: 30.63%); assay type: functional
[26] = tested on: HCT-116; experiment: Cell cycle arrest in human HCT-116 cells assessed as accumulation of cells in G1 phase at 5 uM measured after 48 hrs by PI staining based flowcytometry method (reference value: 57.63%); assay type: functional
[27] = biological target: T2, Hepatocyte growth factor receptor; conditions: dose 100.0 nM, time 10.0 min
[28] = biological target: T1, Histone deacetylase 1; conditions: Sf9, dose 100.0 nM, time 75.0 min

- IC50 [1]: 18.5 nM
- IC50 [2]: 5.4 nM
- IC50 [3]: 220 nM
- IC50 [4]: 1590 nM
- IC50 [5]: 220 nM
Compound: COc1cc2c(Oc3ccc(NC(=O)c4nn(-c5ccccc5)ccc4=O)cc3)ccnc2cc1OCCCCCCC(=O)NO
- viability at 0.2 µM [6]: 94.9%
- Activity [7]: 2.35%
- Activity [8]: 1.84%
- Activity [9]: 0.9%
- viability at 1 µM [10]: 84.3%
- Activity [11]: 8.44%
- Activity [12]: 3.09%
- Activity [13]: 4.12%
- viability at 5 µM [14]: 75.6%
- Activity [15]: 19.23%
- Activity [16]: 2.25%
- Activity [17]: 2.96%
- Activity [18]: 14.59%
- Activity [19]: 30.04%
- Activity [20]: 55.37%
- Activity [21]: 80.03%
- Activity [22]: 15.1%
- Activity [23]: 4.87%
- Activity [24]: 81.22%
- Activity [25]: 13.28%
- Activity [26]: 5.5%

- inhibition [27]: 2.8%
Compound: O=C(CCCCCCC(=O)Nc1ccccc1)NO

- IC50 [3]: 440 nM
- IC50 [4]: 2430 nM
- IC50 [5]: 1840 nM
- inhibition [28]: 65.3%
- inhibition [27]: 63.8%
Compound: COc1cc2c(Oc3ccc(NC(=O)c4nn(-c5ccc(C)cc5C)cc(C)c4=O)cc3)ccnc2cc1OCCCCCCC(=O)NO

- IC50 [3]: 950 nM
- IC50 [4]: 2650 nM
- IC50 [5]: 3920 nM
- inhibition [28]: 9.2%
- inhibition [27]: 90.8%
Compound: COc1cc2c(Oc3ccc(NC(=O)c4nn(-c5ccccc5F)cc(C)c4=O)cc3)ccnc2cc1OCCCC(=O)NO

- IC50 [3]: 9260 nM
- IC50 [4]: 8780 nM
- IC50 [5]: 5980 nM
- inhibition [28]: inactive
- inhibition [27]: 63.5%
Compound: COc1cc2c(Oc3ccc(NC(=O)c4nn(-c5ccccc5C)cc(C)c4=O)cc3)ccnc2cc1OCC(=O)NO

- IC50 [3]: 940 nM
- IC50 [4]: 7410 nM
- IC50 [5]: 9260 nM
- inhibition [28]: 12.6%
- inhibition [27]: 96.4%
Compound: COc1cc2c(Oc3ccc(NC(=O)c4nn(-c5ccccc5)ccc4=O)cc3)ccnc2cc1OCCCC(=O)NO

- IC50 [3]: 350 nM
- IC50 [4]: 3480 nM
- IC50 [5]: 1590 nM
- inhibition [28]: 5.2%
- inhibition [27]: 50.2%
Compound: COc1cc2c(Oc3ccc(NC(=O)c4nn(-c5ccc(Cl)c(C(F)(F)F)c5)cc(C)c4=O)cc3)ccnc2cc1OCC(=O)NO

- IC50 [3]: 290 nM
- IC50 [4]: 1830 nM
- IC50 [5]: 1820 nM
- inhibition [28]: 36.9%
- inhibition [27]: 95.7%
Compound: COc1cc2c(Oc3ccc(NC(=O)c4nn(-c5ccccc5C)cc(C)c4=O)cc3)ccnc2cc1OCCCCCC(=O)NO

- IC50 [3]: 3980 nM
- IC50 [4]: 3200 nM
- IC50 [5]: 5740 nM
- inhibition [28]: 6%
- inhibition [27]: 93.5%
Compound: COc1cc2c(Oc3ccc(NC(=O)c4nn(-c5ccccc5C)ccc4=O)cc3F)ccnc2cc1OCCCC(=O)NO

- IC50 [1]: 34.8 nM
- IC50 [2]: 14.2 nM
- IC50 [3]: 300 nM
- IC50 [4]: 1210 nM
- IC50 [5]: 230 nM
- inhibition [28]: 86.4%
- inhibition [27]: 78.2%
Compound: CCc1cn(-c2ccccc2)nc(C(=O)Nc2ccc(Oc3ccnc4cc(OCCCCCCC(=O)NO)c(OC)cc34)cc2)c1=O

- IC50 [3]: 690 nM
- IC50 [4]: 2330 nM
- IC50 [5]: 4170 nM
- inhibition [28]: 53.3%
- inhibition [27]: 95%
Compound: COc1cc2c(Oc3ccc(NC(=O)c4nn(-c5ccccc5)cc(C)c4=O)cc3F)ccnc2cc1OCCCCCC(=O)NO

- IC50 [3]: 590 nM
- IC50 [4]: 2320 nM
- IC50 [5]: 1320 nM
- inhibition [28]: 61.1%
- inhibition [27]: 89.1%
Compound: COc1cc2c(Oc3ccc(NC(=O)c4nn(-c5ccccc5F)cc(C)c4=O)cc3F)ccnc2cc1OCCCCCC(=O)NO

- IC50 [1]: 34 nM
- IC50 [2]: 19.9 nM
- IC50 [3]: 150 nM
- IC50 [4]: 1610 nM
- IC50 [5]: 420 nM
- inhibition [28]: 86.6%
- inhibition [27]: 88.6%
Compound: COc1cc2c(Oc3ccc(NC(=O)c4nn(-c5ccccc5)cc(C)c4=O)cc3)ccnc2cc1OCCCCCCC(=O)NO

— ChEMBL document CHEMBL4706531, “Discovery of Novel c-Mesenchymal-Epithelia transition factor and histone deacetylase dual inhibitors” (Eur J Med Chem, 2020)
